ED50, minimal effective dose and LD50 data for 13 compounds are collected here from ChEMBL document CHEMBL1124408, “3-aminopyridazine derivatives with atypical antidepressant, serotonergic, and dopaminergic activities” (J Med Chem, 1989).

Series [1] relates to Mus musculus. The series can be described thus: Compound was tested for antidepressant activity against reserpine induced ptosis in mice after intraperitoneal administration.; value ranges from 24-55. Type of series: functional. Conditions: ip. Summed up: (§1)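 Female CD1 mice (18-22 g) received the drug in distilled water/gum tragacanth ip at multiple doses (7-20 mice/dose), given together with reserpine (2 mg/kg iv). One hour later, palpebral ptosis (half or more of the lid closed) was scored all-or-none. Screening dose was at most 50% of the seizure threshold dose.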

Series [2] deals with Mus musculus. The series can be described thus: Serotonergic activity was determined by measuring the potentiation of 5-hydroxytryptophan in mice upon ip administration. Type of series: functional. Summed up:
(§2)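 Drug was injected ip in distilled water/gum tragacanth to female CD1 mice (18-22 g) at multiple doses (7-20 mice/dose), 30 min before a threshold dose of L-5-HTP (200 mg/kg ip). Mice were held singly in small cages, and tremor was scored all-or-none over the 20 min after L-5-HTP.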

The test system of series [3] is Mus musculus. The series can be described thus: Ability to modify turning behavior of mice after intraperitoneal administration. It is filed as functional. The settings on record: ip, read-out: MED. Summed up: (§3)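 Female CD1 mice (25-30 g) were lesioned by stereotaxic injection of 6-OHDA (10 μg in 1 μL saline with 1 mg/mL ascorbic acid) into the right striatum under pentobarbitone (60 mg/kg ip). Seven days later, drug in distilled water/gum tragacanth was given ip at multiple doses (7-20 mice/dose). Ipsilateral turns were counted for 2 min starting 30 min post-dose.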

The nature of series [4]: (§4) Acute toxicity in mice after intraperitoneal administration. Conditions: mouse, in vivo, ip, LD50.
The test system of series [5] is Mus musculus. Description: Compound was tested for antidepressant activity against reserpine induced ptosis in mice after intraperitoneal administration.; value ranges from 31-38. It is filed as functional. Conditions: ip. The procedure, abridged:
as §1

For series [6], the system named is Mus musculus. The series can be described thus: Compound was tested for antidepressant activity against reserpine induced ptosis in mice after intraperitoneal administration.; value ranges from 16-20. Type of series: functional. The settings on record: ip. The procedure, abridged: as §1
The subject of series [7] is Mus musculus. The series can be described thus: Serotonergic activity by measuring the potentiation of 5-hydroxy tryptophan in mice upon ip administration; value ranges from 17-20. Type of series: functional. The procedure, abridged:
as §2

The subject of series [8] is Mus musculus. The series can be described thus: Compound was tested for antidepressant activity against reserpine induced ptosis in mice after intraperitoneal administration.; value ranges from 3.2-6.3. It is filed as functional. Conditions: ip. Summed up:
as §1

For series [9], the system named is Mus musculus. The series can be described thus: Serotonergic activity by measuring the potentiation of 5-hydroxy tryptophan in mice upon ip administration; the value ranges from 3-38. Type of series: functional. The procedure, abridged: as §2
Series [10] has as its system Mus musculus. The series can be described thus: Serotonergic activity by measuring the potentiation of 5-hydroxy tryptophan in mice upon ip administration; value ranges from 4.9-6.7. Type of series: functional. The procedure, abridged:
as §2

Series [11] relates to Mus musculus. Description: Antidepressant activity against reserpine induced ptosis in mice after intraperitoneal administration. Type of series: functional. Conditions: ip. Summed up:
as §1

Series [12] concerns Mus musculus. Description: Compound was tested for antidepressant activity against reserpine induced ptosis in mice after intraperitoneal administration.; value ranges from 14-18. Conditions: ip. It is filed as functional. Summed up: as §1
The test system of series [13] is Mus musculus. Description: Compound was tested for antidepressant activity against reserpine induced ptosis in mice after intraperitoneal administration.; value ranges from 5-9. It is filed as functional. Conditions: ip. The procedure, abridged:
as §1

The subject of series [14] is Mus musculus. The series can be described thus: Compound was tested for antidepressant activity against reserpine induced ptosis in mice after intraperitoneal administration.; value ranges from 27-31. Conditions: ip. It is filed as functional. Summed up: as §1
Series [15] concerns Mus musculus. Description: Serotonergic activity by measuring the potentiation of 5-hydroxy tryptophan in mice upon ip administration; value ranges from 4.4-5.7. Type of series: functional. The procedure, abridged: as §2
In series [16] the test system is Mus musculus. Description: Compound was tested for antidepressant activity against reserpine induced ptosis in mice after intraperitoneal administration.; value ranges from 5.9-7.3. It is filed as functional. Conditions: ip. Summed up: as §1
Series [17] has as its system Mus musculus. The series can be described thus: Ability to modify turning behavior of mice after intraperitoneal administration. The settings on record: ip, read-out: MED. Type of series: functional. Summed up:
as §3

In series [18] the test system is Mus musculus. The series can be described thus: Compound was tested for antidepressant activity against reserpine induced ptosis in mice after intraperitoneal administration.; value ranges from 0.13-0.22. It is filed as functional. Conditions: ip. The procedure, abridged: as §1
Series [19] concerns Mus musculus. The series can be described thus: Compound was tested for antidepressant activity against reserpine induced ptosis in mice after intraperitoneal administration.; value ranges from 1.9-10.7. It is filed as functional. The settings on record: ip. Summed up:
as §1

For series [20], the system named is Mus musculus. The series can be described thus: Serotonergic activity by measuring the potentiation of 5-hydroxy tryptophan in mice upon ip administration; value ranges from 1.9-11.7. Type of series: functional. Summed up: as §2
Series [21] has as its system Mus musculus. Description: Compound was tested for antidepressant activity against reserpine induced ptosis in mice after intraperitoneal administration.; value ranges from 4-7. It is filed as functional. Conditions: ip. Summed up: as §1
In series [22] the test system is Mus musculus. Description: Serotonergic activity by measuring the potentiation of 5-hydroxy tryptophan in mice upon ip administration; value ranges from 19-31. It is filed as functional. The procedure, abridged: as §2
The test system of series [23] is Mus musculus. Described as §4. The settings on record: in vivo, ip.
In series [24] the test system is Mus musculus. The series can be described thus: Compound was tested for antidepressant activity against reserpine induced ptosis in mice after intraperitoneal administration.; value ranges from 2.2-2.4. Type of series: functional. The settings on record: ip. Summed up:
as §1

By ED50 is commonly meant the midpoint of the dose-response relation. In general, LD50 refers to the dose at which mortality reaches 50%. With `CNCCNc1nnc(-c2ccccc2)cc1C`, the ED50 was 36 mg/kg in series [1] and ≥ 30 mg/kg in series [2]. Also, in [3], the minimal effective dose came out at 2 mg/kg. Also, the LD50 in series [4] was > 200 mg/kg.

For `Cc1cc(-c2ccccc2)nnc1NC(C)CN` (stereo not drawn), the ED50 in [5] is 34 mg/kg; in [2], > 30 mg/kg. In addition, the minimal effective dose in [3] is 2 mg/kg. For the same compound, the LD50 in [4] is > 200 mg/kg.

Turning to `Br.Br.Cc1cc(-c2ccccc2O)nnc1NCCN1CCOCC1`, the ED50 came out at 16 mg/kg in series [6] and 17 mg/kg in series [7]. The minimal effective dose in [3] was 0.1 mg/kg. Moreover, the LD50 in series [4] was > 200 mg/kg.

For `Cc1cc(C2CCCCC2)nnc1NCCN1CCOCC1`, the ED50 amounted to 4.5 mg/kg in series [8] and 16 mg/kg in series [9]. For the same compound, the minimal effective dose in [3] is > 10 mg/kg. In series [4], this compound had an LD50 of 43 mg/kg.

For `Cc1cc(-c2ccc(Cl)cc2)nnc1NCCN1CCOCC1`, the ED50 is 5.8 mg/kg in series [10] and > 10 mg/kg in series [11]. Moreover, the minimal effective dose in [3] was > 2 mg/kg. For the same compound, the LD50 in [4] amounted to 62 mg/kg.

With `Cc1cc(-c2ccccc2)nnc1NCCN`, the ED50 in series [12] is 16 mg/kg; in [2], > 30 mg/kg. Besides, the minimal effective dose in [3] turned out to be 0.5 mg/kg. In [4], this compound registered an LD50 of 300 mg/kg.

As to `COc1cccc(-c2cc(C)c(NCCN3CCOCC3)nn2)c1`, the ED50 was 6 mg/kg in series [13] and > 5 mg/kg in [2]. Also, the minimal effective dose in series [3] was determined as 0.5 mg/kg. The compound also displayed an LD50 in [4] of 18 mg/kg.

Consider `Cc1cc(-c2ccccc2)nnc1NCCN(C)C`, for which the results for the ED50 in [14] and in series [2] were 29 mg/kg and > 30 mg/kg, respectively. The minimal effective dose in series [3] worked out at 10 mg/kg. The compound also returned an LD50 in series [4] of 118 mg/kg.

With `N#Cc1cc(-c2ccccc2)nnc1NCCN1CCOCC1` [BAZINAPRINE], the ED50 in series [15] was determined as 5 mg/kg; in [16] it was 6.6 mg/kg. In addition, the minimal effective dose in [3] amounted to 0.1 mg/kg.

In the case of `CN1Cc2c(N)cccc2C(c2ccccc2)C1` (stereo not drawn) [NOMIFENSINE], in [17], the minimal effective dose was 5 mg/kg. The results for the ED50 in series [18] and in [2] were 0.17 mg/kg and > 30 mg/kg, respectively.

For `Cc1cc(-c2ccc(F)cc2)nnc1NCCN1CCOCC1`, the ED50 in series [19] turned out to be 4.5 mg/kg; in series [20] it was 4.7 mg/kg. Moreover, the minimal effective dose in [3] is 2 mg/kg. Moreover, the LD50 in series [4] amounted to 45 mg/kg.

For `Cc1cc(-c2ccccc2)nnc1NCCN1CCOCC1.Cl`, the values for the ED50 in [21] and in [22] were 5 mg/kg and 24 mg/kg, respectively. Further, the LD50 in series [23] was determined as 63 mg/kg.

On to `CN(C)CCCN1c2ccccc2CCc2ccccc21` [IMIPRAMINE], for which the ED50 is 2.3 mg/kg in series [24] and > 30 mg/kg in [2]. Further, in [3], the minimal effective dose is > 20 mg/kg.
